From ChEMBL document CHEMBL4138319, “Discovery, Synthesis, Pharmacological Profiling, and Biological Characterization of Brintonamides A-E, Novel Dual Protease and GPCR Modulators from a Marine Cyanobacterium” (J Med Chem, 2018)
Activity calls are given as the source filed them. No cut-off for these calls is given here. Square brackets hold non-standard residues; d marks the D form. Peptide text beside a SMILES is read from it. * marks the point of attachment. X1 = CC[C@H](C)[C@@H](OC(=O)/C=C/c1ccccc1)C(=O)*; dNMeF = CN[C@H](Cc1ccccc1)C(=O)O; NMeL = CN[C@@H](CC(C)C)C(=O)O

Experiments:
[1] = target: T1, C-C chemokine receptor type 10 (Homo sapiens) (UniProt P46092); experiment: Antagonist activity at CCR10 in human MDA-MB-231 cells assessed as inhibition of CCL27-induced proliferation up to 10 uM preincubated for 2 hrs followed by CCL27 addition measured after 48 hrs by MTT assay; assay type: functional, cell-based
T1 sequence (whole entry): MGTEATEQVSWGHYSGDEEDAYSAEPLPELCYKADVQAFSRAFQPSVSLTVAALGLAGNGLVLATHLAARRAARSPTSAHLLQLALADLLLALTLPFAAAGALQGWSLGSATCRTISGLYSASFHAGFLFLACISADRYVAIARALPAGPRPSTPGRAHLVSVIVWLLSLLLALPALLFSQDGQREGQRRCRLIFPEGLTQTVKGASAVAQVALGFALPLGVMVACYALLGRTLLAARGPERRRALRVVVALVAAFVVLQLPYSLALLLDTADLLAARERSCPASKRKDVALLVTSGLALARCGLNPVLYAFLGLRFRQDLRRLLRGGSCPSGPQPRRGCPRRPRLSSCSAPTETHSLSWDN
Method in brief: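 MDA-MB-231 cells are seeded at 10,000/well in serum-free DMEM for 24 h, then pretreated with compound for 2 h. CCL27 is added at 1 μg/mL final for 48 h. Viability is measured by MTT and compared with solvent control, mean ± SD, n = 3.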

[2] = target: T2, Substance-K receptor (Homo sapiens) (UniProt P21452); experiment: Antagonist activity at human TACR2 expressed in CHOK1 cells assessed as substance P-induced beta-arrestin recruitment at 10 uM pre-incubated for 30 mins before substance P stimulation for 90 or 180 mins by chemiluminescence method; assay type: functional, cell-based; design: scale not given: the % may be the effect or the level left
T2 sequence (whole entry): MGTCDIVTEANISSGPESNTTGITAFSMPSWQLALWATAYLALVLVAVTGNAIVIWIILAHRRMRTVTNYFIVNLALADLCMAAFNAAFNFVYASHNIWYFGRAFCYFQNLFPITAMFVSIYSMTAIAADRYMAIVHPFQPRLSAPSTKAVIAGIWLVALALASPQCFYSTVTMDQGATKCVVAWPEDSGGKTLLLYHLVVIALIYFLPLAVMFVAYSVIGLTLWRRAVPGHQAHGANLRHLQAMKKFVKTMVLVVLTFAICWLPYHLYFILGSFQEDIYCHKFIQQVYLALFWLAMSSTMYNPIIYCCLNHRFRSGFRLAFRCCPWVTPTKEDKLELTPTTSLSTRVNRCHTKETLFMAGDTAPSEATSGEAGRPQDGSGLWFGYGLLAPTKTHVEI

[3] = target: T1, C-C chemokine receptor type 10 (Homo sapiens); experiment: Antagonist activity at human CCR10 expressed in human U2OS cells assessed as inhibition of CCL27-induced beta-arrestin recruitment at 10 uM pre-incubated for 30 mins before CCL27 stimulation for 90 or 180 mins by chemiluminescence method; assay type: functional, cell-based; design: scale not given: the % may be the effect or the level left
Caspase-14 = target: T3, Caspase-14 (Homo sapiens, UniProt P31944); experiment: Inhibition of human caspase 14 using Ac-WEHD-AMC fluorogenic peptide as substrate by fluorescence assay
T3 sequence (P31944 whole entry): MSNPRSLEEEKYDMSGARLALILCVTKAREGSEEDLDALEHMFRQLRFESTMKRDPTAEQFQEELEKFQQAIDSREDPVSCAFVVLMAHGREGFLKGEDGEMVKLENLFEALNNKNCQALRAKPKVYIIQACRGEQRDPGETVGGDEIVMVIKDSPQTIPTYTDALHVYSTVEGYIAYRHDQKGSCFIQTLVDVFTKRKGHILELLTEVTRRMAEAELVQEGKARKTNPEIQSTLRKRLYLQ
Method in brief: (§1)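 Activity followed as a time course of rising fluorescence from a fluorescently labelled peptide substrate. The initial linear slope (signal/min) was used.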

[4] = target: Somatostatin receptor type 3 (Homo sapiens, UniProt P32745); experiment: Antagonist activity at human SSTR3 expressed in HEK293 cells assessed as [Tyr1]-somatostatin 14-induced beta-arrestin recruitment at 10 uM pre-incubated for 30 mins before [Tyr1]-somatostatin 14 stimulation for 90 or 180 mins by chemiluminescence method; assay type: functional, cell-based; design: scale not given: the % may be the effect or the level left
Kallikrein-7 [5] = target: T4, Kallikrein-7 (Homo sapiens, UniProt P49862); experiment: Inhibition of kallikrein 7 (unknown origin) using fluorescently labeled peptide substrate by fluorescence assay
Method in brief: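 KLK7 follow-up: 10-dose titrations, 3-fold serial dilution from 100 μM, in duplicate, with gabexate mesylate as positive control. Fluorescence from the labeled peptide substrate is monitored over time, and the initial linear slope (signal/min) is used to derive IC50.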
Target sequence in this assay (P49862 30-253 limits assumed): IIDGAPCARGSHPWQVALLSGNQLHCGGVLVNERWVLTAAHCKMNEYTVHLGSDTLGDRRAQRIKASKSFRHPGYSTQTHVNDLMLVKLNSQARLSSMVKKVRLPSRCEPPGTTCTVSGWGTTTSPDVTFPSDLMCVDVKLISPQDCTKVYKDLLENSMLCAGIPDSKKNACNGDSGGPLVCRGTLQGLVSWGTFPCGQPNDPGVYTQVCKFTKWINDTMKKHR

Chymase = target: T5, Chymase (Homo sapiens, UniProt P23946); experiment: Inhibition of chymase (unknown origin) by fluorescence assay; method in brief: as §1
T5 sequence (P23946 whole entry): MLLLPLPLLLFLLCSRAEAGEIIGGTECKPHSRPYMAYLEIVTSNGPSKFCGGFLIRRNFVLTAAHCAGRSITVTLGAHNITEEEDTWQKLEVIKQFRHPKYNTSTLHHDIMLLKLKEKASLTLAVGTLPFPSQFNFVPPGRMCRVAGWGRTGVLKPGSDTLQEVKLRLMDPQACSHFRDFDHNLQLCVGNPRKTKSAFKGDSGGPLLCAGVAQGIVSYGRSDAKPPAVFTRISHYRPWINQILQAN

[6] = target: T6, Oxytocin receptor (Homo sapiens) (UniProt P30559); experiment: Antagonist activity at human OXTR expressed in CHOK1 cells assessed as oxytocin-induced beta-arrestin recruitment at 10 uM pre-incubated for 30 mins before oxytocin stimulation for 90 or 180 mins by chemiluminescence method; assay type: functional, cell-based; design: scale not given: the % may be the effect or the level left
T6 sequence (whole entry): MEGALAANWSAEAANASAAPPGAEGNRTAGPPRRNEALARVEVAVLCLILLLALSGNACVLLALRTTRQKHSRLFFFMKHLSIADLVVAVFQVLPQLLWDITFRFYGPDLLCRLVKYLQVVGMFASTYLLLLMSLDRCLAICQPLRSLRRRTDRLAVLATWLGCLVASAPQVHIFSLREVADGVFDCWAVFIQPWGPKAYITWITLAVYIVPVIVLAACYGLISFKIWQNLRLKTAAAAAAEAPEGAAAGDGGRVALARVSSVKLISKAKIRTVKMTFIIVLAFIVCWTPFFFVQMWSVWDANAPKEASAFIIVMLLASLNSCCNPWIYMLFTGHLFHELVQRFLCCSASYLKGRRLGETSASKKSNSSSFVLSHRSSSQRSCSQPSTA

MDA-MB-468 = experiment: Antimigratory activity against human MDA-MB-468 cells at 0.1 to 10 uM after 48 hrs; assay type: functional, cell-based
Method in brief: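 Transwell migration through an 8 μm pore membrane. 5000 MDA-MB-468 cells in DMEM with 10% FBS are treated with graded compound concentrations or solvent on both sides for 48 h at 37 °C. Migrated cells are stained with crystal violet and counted. Run in triplicate.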

Kallikrein-7 [7] = target: T4, Kallikrein-7; experiment: Inhibition of kallikrein 7 (unknown origin) by fluorescence assay
Method in brief: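 Protease panel screen: 10-dose titrations, 3-fold serial dilution from 100 μM, singlet. Protease activity is followed as the time-course rise in fluorescence from a labeled peptide substrate, and the initial linear slope (signal/min) is analysed.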
Target sequence in this assay (P49862 whole entry): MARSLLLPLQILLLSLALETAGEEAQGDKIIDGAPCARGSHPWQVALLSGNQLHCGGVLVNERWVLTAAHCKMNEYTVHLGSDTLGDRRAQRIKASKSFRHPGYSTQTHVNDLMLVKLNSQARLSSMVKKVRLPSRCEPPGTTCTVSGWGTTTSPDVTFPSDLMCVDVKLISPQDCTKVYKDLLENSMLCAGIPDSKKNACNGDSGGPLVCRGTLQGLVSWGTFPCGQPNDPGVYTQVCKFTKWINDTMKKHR

Chain of Somatostatin receptor type 3 (P32745 whole entry): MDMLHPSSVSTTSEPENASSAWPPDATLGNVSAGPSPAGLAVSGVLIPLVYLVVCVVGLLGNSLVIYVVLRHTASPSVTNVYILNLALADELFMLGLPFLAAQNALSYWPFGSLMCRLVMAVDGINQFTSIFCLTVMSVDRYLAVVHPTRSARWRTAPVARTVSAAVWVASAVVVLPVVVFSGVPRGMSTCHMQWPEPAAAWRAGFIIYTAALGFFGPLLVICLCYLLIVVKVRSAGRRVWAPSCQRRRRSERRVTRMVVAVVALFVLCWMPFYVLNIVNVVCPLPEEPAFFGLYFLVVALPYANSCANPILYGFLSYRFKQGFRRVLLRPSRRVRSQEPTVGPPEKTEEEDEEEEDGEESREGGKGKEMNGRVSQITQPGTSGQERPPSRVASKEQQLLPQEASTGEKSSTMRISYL

## CC[C@H](C)[C@@H](OC(=O)/C=C/c1ccccc1)C(=O)N1CCC[C@H]1C(=O)NCC(=O)N(C)[C@@H](CC(C)C)C(=O)N[C@@H](C)C(=O)N(C)[C@H](Cc1ccccc1)C(=O)N1CCC[C@H]1C(=O)OC (X1-PG[NMeL]A[dNMeF]P-OMe)
[1]
  inhibition: 10%
[2]
  Activity: 97%
[3]
  Activity: 98%
Caspase-14
  IC50: 10.1 µM
[4]
  Activity: 77%
Kallikrein-7 [5]
  inhibition: Active
Chymase
  IC50: 23.2 µM
[6]
  Activity: 76%
MDA-MB-468
  Activity: Active
Kallikrein-7 [7]
  IC50: 18.9 µM
